# Activity calls are given as the source filed them. The calls are words filed in the database; no cut-off is given here.
# Columns and labels:
# MDA-MB-231 [1] = assay: Effect on epithelial-mesenchymal transition in human MDA-MB-231 cells assessed as ratio of vimentin to beta-actin level at 5 uM by Western blot analysis (reference value: 1); format: functional
# BT-549 [2] = assay: Induction of apoptosis in nuclear fractions of human BT549 cells assessed as ratio of PARP to beta-actin level at 10 uM by western blot analysis (reference value: 1); format: functional
# BT-549 [3] = assay: Inhibition of mammosphere formation in human BT549 cells assessed as ratio of KLF4 to beta actin level at 5 uM by Western blot analysis (Rvb= 1); format: functional
# MDA-MB-231 [4] = assay: Inhibition of colony formation in human MDA-MB-231 cells at 10 uM supplemented with fresh medium containing compound every 3 days for 10 days by microscopic method based soft agar colony formation assay; format: functional, cell-based
# BT-549 [5] = assay: Induction of apoptosis in nuclear fractions of human BT549 cells assessed as ratio of cleaved PARP to beta-actin level at 5 uM by western blot analysis (reference value: 1)
# BT-549 [6] = assay: Inhibition of mammosphere formation in human BT549 cells assessed as ratio of C-Myc to beta actin level at 5 uM by Western blot analysis (Rvb= 1); format: functional
# MDA-MB-231 [7] = assay: Induction of apoptosis in human MDA-MB-231 cells assessed as ratio of cleaved caspase-9 to beta-actin level at 5 uM by western blot analysis (reference value: 1); format: functional
# BT-549 [8] = assay: Effect on epithelial-mesenchymal transition in human BT549 cells assessed as ratio of vimentin to beta-actin level at 5 uM by Western blot analysis (reference value: 1); format: functional
# MDA-MB-231 [9] = assay: Induction of apoptosis in nuclear fractions of human MDA-MB-231 cells assessed as ratio of cleaved PARP to beta-actin level at 10 uM by western blot analysis (reference value: 1); format: functional
# MCF-10A [10] = assay: Induction of apoptosis in human MCF10A cells assessed as ratio of cleaved caspase-9 to beta-actin level at 5 uM by western blot analysis (reference value: 1); format: cell-based
# MCF-10A [11] = assay: Induction of apoptosis in human MCF10A cells assessed as ratio of cleaved caspase-8 to beta-actin level at 5 uM by western blot analysis (reference value: 1); format: cell-based
# MCF7 [12] = assay: Induction of apoptosis in human MCF7 cells assessed as ratio of cleaved caspase-8 to beta-actin level at 5 uM by western blot analysis (reference value: 1); format: functional
# MCF-10A [13] = assay: Cytotoxicity against human MCF10A cells assessed as reduction in cell viability at 5 uM by MTT assay; format: cell-based
# MCF7 [14] = assay: Inhibition of mammosphere formation in human MCF7 cells assessed as ratio of KLF4 to beta actin level at 5 uM by Western blot analysis (Rvb= 1); format: functional
# Method in brief: (§1)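 Post-treatment cell lysates were probed by Western blot for CSC markers, with β-actin as the loading control. Band densitometry was normalized to DMSO-treated samples.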
# MCF7 [15] = assay: Inhibition of colony formation in human MCF7 cells at 5 uM supplemented with fresh medium containing compound every 3 to 4 days for 7 days by crystal violet staining based adherent cell colony-forming assay; format: functional
# Method in brief: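 MCF-7 cells were plated for adherent colony formation and treated for 7 days. Colonies were counted at the end of treatment and normalized to untreated samples.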
# MCF7 [16] = assay: Inhibition of mammosphere formation in human MCF7 cells assessed as ratio of Nanog to beta actin level at 5 uM by Western blot analysis (Rvb= 1); format: functional; method in brief: as §1
# MDA-MB-231 [17] = assay: Effect on epithelial-mesenchymal transition in human MDA-MB-231 cells assessed as ratio of slug to beta-actin level at 5 uM by Western blot analysis (reference value: 1); format: functional
# BT-549 [18] = assay: Induction of apoptosis in human BT549 cells assessed as ratio of cleaved caspase-3 to beta-actin level at 5 uM by western blot analysis (reference value: 1); format: functional
# MDA-MB-231 [19] = assay: Anti-migratory activity against human MDA-MB-231 cells assessed as reduction in wound closure at 5 uM up to 24 hrs by wound-healing assay; format: functional, cell-based
# Method in brief: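 MDA-MB-231 monolayer was scratched to make a wound gap. Cells were treated alongside a DMSO vehicle control, and migration into the gap was imaged at 24 h.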
# MCF7 [20] = assay: Inhibition of mammosphere formation in human MCF7 cells assessed as ratio of Oct4A to beta actin level at 5 uM by Western blot analysis (Rvb= 1); format: functional; method in brief: as §1
# BT-549 [21] = assay: Induction of apoptosis in human BT549 cells assessed as ratio of cleaved caspase-8 to beta-actin level at 5 uM by western blot analysis (reference value: 1); format: functional
# MDA-MB-231 [22] = assay: Cytotoxicity against human MDA-MB-231 cells assessed as reduction in cell viability by MTT assay; format: functional, cell-based
# MDA-MB-231 [23] = assay: Inhibition of mammosphere formation in human MDA-MB-231 cells assessed as ratio of C-Myc to beta actin level at 5 uM by Western blot analysis (Rvb= 1); format: functional; method in brief: as §1
# BT-549 [24] = assay: Induction of apoptosis in human BT549 cells assessed as ratio of cleaved caspase-9 to beta-actin level at 5 uM by western blot analysis (reference value: 1); format: functional
# MDA-MB-231 [25] = assay: Effect on beta-catenin translocation in nuclear fraction of human MDA-MB-231 cells assessed as ratio of beta-catenin to beta-actin level at 10 uM by Western blot analysis (reference value: 1); format: functional
# MDA-MB-231 [26] = assay: Inhibition of mammosphere formation in human MDA-MB-231 cells assessed as ratio of KLF4 to beta actin level at 5 uM by Western blot analysis (Rvb= 1); format: functional; method in brief: as §1
# MCF7 [27] = assay: Inhibition of mammosphere formation in human MCF7 cells assessed as ratio of C-Myc to beta actin level at 5 uM by Western blot analysis (Rvb= 1); format: functional; method in brief: as §1
# MDA-MB-231 [28] = assay: Effect on epithelial-mesenchymal transition in human MDA-MB-231 cells assessed as ratio of E-cadherin to beta-actin level at 5 uM by Western blot analysis (reference value: 1); format: functional
# BT-549 [29] = assay: Effect on beta-catenin translocation in nuclear fraction of human BT549 cells assessed as ratio of beta-catenin to beta-actin level at 10 uM by Western blot analysis (reference value: 1); format: functional
# MDA-MB-231 [30] = assay: Cytotoxicity against human MDA-MB-231 cells assessed as reduction in cell viability at 5 uM by MTT assay; format: functional
# MDA-MB-231 [31] = assay: Induction of apoptosis in human MDA-MB-231 cells assessed as ratio of cleaved caspase-3 to beta-actin level at 5 uM by western blot analysis (reference value: 1); format: functional
# BT-549 [32] = assay: Cytotoxicity against human BT549 cells assessed as reduction in cell viability by MTT assay; format: functional, cell-based
# MCF-10A [33] = assay: Induction of apoptosis in human MCF10A cells assessed as ratio of cleaved caspase-3 to beta-actin level at 5 uM by western blot analysis (reference value: 1); format: cell-based
# MCF7 [34] = assay: Induction of apoptosis in human MCF7 cells assessed as ratio of cleaved caspase-9 to beta-actin level at 5 uM by western blot analysis (reference value: 1); format: functional
# BT-549 [35] = assay: Effect on beta-catenin translocation in cytosolic fraction of human BT549 cells assessed as ratio of beta-catenin to beta-actin level at 10 uM by Western blot analysis (reference value: 1); format: functional
# MCF7 [36] = assay: Cytotoxicity against human MCF7 cells assessed as reduction in cell viability at 5 uM by MTT assay; format: functional
# BT-549 [37] = assay: Cytotoxicity against human BT549 cells assessed as reduction in cell viability at 5 uM by MTT assay; format: functional
# MCF7 [38] = assay: Inhibition of mammosphere formation in human MCF7 cells at 10 uM after 7 days by microscopic method; format: functional, cell-based
# Method in brief: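 MCF-7 cells were grown under mammosphere-forming conditions with compound. Spheres 60 μm or larger were counted for quantitation.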
# MDA-MB-231 [39] = assay: Induction of apoptosis in nuclear fractions of human MDA-MB-231 cells assessed as ratio of PARP to beta-actin level at 10 uM by western blot analysis (reference value: 1); format: functional
# MCF7 [40] = assay: Induction of apoptosis in human MCF7 cells assessed as ratio of cleaved caspase-3 to beta-actin level at 5 uM by western blot analysis (reference value: 1); format: functional
# MCF7 [41] = assay: Inhibition of mammosphere formation in human MCF7 cells assessed as ratio of Sox2 to beta actin level at 5 uM by Western blot analysis (Rvb= 1); format: functional; method in brief: as §1
# BT-549 [42] = assay: Effect on epithelial-mesenchymal transition in human BT549 cells assessed as ratio of E-cadherin to beta-actin level at 5 uM by Western blot analysis (reference value: 1); format: functional
# MDA-MB-231 [43] = assay: Effect on beta-catenin translocation in cytosolic fraction of human MDA-MB-231 cells assessed as ratio of beta-catenin to beta-actin level at 10 uM by Western blot analysis (reference value: 1); format: functional
# MDA-MB-231 [44] = assay: Induction of apoptosis in human MDA-MB-231 cells assessed as ratio of cleaved caspase-8 to beta-actin level at 5 uM by western blot analysis (reference value: 1); format: functional
# BT-549 [45] = assay: Effect on epithelial-mesenchymal transition in human BT549 cells assessed as ratio of slug to beta-actin level at 5 uM by Western blot analysis (reference value: 1); format: functional
structure (smiles),measurement,setting,value
C=C(c1ccc(C(=O)O)cc1)c1cc2c(cc1C)C(C)(C)CCC2(C)C [BEXAROTENE],Ratio,MDA-MB-231 [1],0.4
same,Ratio,BT-549 [2],1.8
same,Ratio,BT-549 [3],1.2
same,inhibition,MDA-MB-231 [4],inactive
same,Ratio,BT-549 [5],1.7
same,Ratio,BT-549 [6],1.4
same,Ratio,MDA-MB-231 [7],3.2
same,Ratio,BT-549 [8],0.9
same,Ratio,MDA-MB-231 [9],1.6
same,Ratio,MCF-10A [10],1.1
same,Ratio,MCF-10A [11],1
same,Ratio,MCF7 [12],1
same,Activity,MCF-10A [13],Non-Toxic
same,Ratio,MCF7 [14],1
same,inhibition,MCF7 [15],inactive
same,Ratio,MCF7 [16],1
same,Ratio,MDA-MB-231 [17],1
same,Ratio,BT-549 [18],1.1
same,Activity,MDA-MB-231 [19],inactive
same,Ratio,MCF7 [20],1.2
same,Ratio,BT-549 [21],1.1
same,EC50,MDA-MB-231 [22],> 56 µM
same,Ratio,MDA-MB-231 [23],1.2
same,Ratio,BT-549 [24],1.3
same,Ratio,MDA-MB-231 [25],1.8
same,Ratio,MDA-MB-231 [26],1.3
same,Ratio,MCF7 [27],1
same,Ratio,MDA-MB-231 [28],10.8
same,Ratio,BT-549 [29],0.7
same,Activity,MDA-MB-231 [30],inactive
same,Ratio,MDA-MB-231 [31],2.7
same,EC50,BT-549 [32],> 56 µM
same,Ratio,MCF-10A [33],0.95
same,Ratio,MCF7 [34],1.2
same,Ratio,BT-549 [35],2.2
same,Activity,MCF7 [36],inactive
same,Activity,BT-549 [37],inactive
same,inhibition,MCF7 [38],inactive
same,Ratio,MDA-MB-231 [39],0.9
same,Ratio,MCF7 [40],0.9
same,Ratio,MCF7 [41],0.8
same,Ratio,BT-549 [42],9.2
same,Ratio,MDA-MB-231 [43],2.4
same,Ratio,MDA-MB-231 [44],3.4
same,Ratio,BT-549 [45],1.3
